Source: PubChem
In the library only some 2.4% were active in any assay of this set; here they are far more common.
LGR2 antag – blocks bursicon-induced cAMP signaling via Drosophila LGR2 | HEK293 LGR2, CRE-luciferase, bursicon-stimulated, 4 h | inhibition, % at 9.99 µM | actives 0.35% (n = 380,000);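 active means drop in luminescence signal, shown as inhibition above about 50% in the replicate tests, limit read from the data, passing the limit was not always enough; inconclusive means probably only some replicates passing the limit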;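 further: agonist challenge used bursicon conditioned medium at about half maximal strength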
E-selectin induc – E-selectin induction on HUVECs. P16581. HUVEC E-selectin immunofluorescence imaging; normalized: neutral wells 0, TNF-alpha wells 100. activation, % at 7.58 µM. actives 0.37% (n = 260,000);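 active means mean E-selectin-positive cell signal at least 10% of the positive control, reached in at least 60% of replicates, without over 20% cell loss; inconclusive means no rule given, readout overlaps actives, possibly toxicity-flagged; inactive means the rest, including those meeting only one limit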
Target sequence (P16581 whole entry, looked up): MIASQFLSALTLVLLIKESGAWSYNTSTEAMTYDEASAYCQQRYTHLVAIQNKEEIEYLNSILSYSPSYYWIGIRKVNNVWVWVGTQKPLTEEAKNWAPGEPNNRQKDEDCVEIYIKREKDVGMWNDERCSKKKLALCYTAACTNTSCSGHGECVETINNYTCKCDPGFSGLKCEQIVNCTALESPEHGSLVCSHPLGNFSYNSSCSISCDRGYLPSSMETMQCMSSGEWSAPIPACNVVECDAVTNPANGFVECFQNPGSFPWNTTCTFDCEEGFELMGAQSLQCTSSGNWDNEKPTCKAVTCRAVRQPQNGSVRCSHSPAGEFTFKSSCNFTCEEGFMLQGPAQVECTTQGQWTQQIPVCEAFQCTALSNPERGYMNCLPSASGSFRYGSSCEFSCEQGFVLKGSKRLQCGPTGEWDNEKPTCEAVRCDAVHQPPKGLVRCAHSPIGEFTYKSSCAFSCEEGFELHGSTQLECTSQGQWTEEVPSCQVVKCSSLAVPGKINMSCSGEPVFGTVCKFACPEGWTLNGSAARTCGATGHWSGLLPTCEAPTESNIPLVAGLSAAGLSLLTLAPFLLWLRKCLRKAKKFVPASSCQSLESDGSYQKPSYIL
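Assay system: HUVEC, human umbilical vein endothelial cells / Amount: 3,000 HUVEC/well / Controls: TNF-alpha positive control, DMSO neutral control / Compound dosing: single concentration / Medium: EGM-2 over gelatin coat / Evaluation: percent E-selectin-positive cells / Signal: immunofluorescence imaging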
EWS-Fli inh – blocks EWS/Fli oncoprotein-driven transcription. A673 NR0B1-luciferase reporter, viability-normalised. inhibition, % at 12.6 µM. actives 0.67% (n = 350,000). AID 651661;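 active means mean inhibition of at least 50% after viability correction, with every replicate also passing that limit; inconclusive means mean reaches 50% but only one of two replicates passes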;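 further: firefly luciferase signal divided by Alamar Blue viability fluorescence both relative to DMSO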
rRNA inh HTS – selective bacterial rRNA inhibition in E. coli; E. coli WT GFP vs humanized-ribosome RFP mutants, fluorescence, 24 h; hits give low values; DMSO median 0, no signal -100; GFP signal change (wild-type ribosome), % (test concentration not listed); actives 1.6% (n = 350,000); AID 720706;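 active means significant combined selectivity score with lowered wild-type GFP, culture density cut under 30%, mutant RFP and density less affected; inactive means any of these conditions unmet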
A number is an active result; . = inactive; ? = inconclusive; / = no result shown; ! = not confirmed by another sample.

SMILES | LGR2 antag | E-selectin induc | EWS-Fli inh | rRNA inh HTS
O=C(C[n+]1cc(-c2ccc(Cl)cc2)n2c1CCCCC2)c1ccccc1 | . | . | . | -51.2
CCNC(=O)C[C@@H]1CC[C@H]2[C@@H](COc3ccc(NC(=O)Nc4ccc(F)cc4)cc3C(=O)N2C)O1 | . | 84 | . | .
COc1ccc(S(=O)(=O)N(C)C[C@H]2Oc3ccc(NC(=O)CCCN(C)C)cc3C(=O)N([C@@H](C)CO)C[C@@H]2C)cc1 | . | 52.0 | . | .
CN1CCN(c2ccc(-c3ccc4ccccc4n3)cc2)CC1 | 102 | . | 93 | .
CCOC(=O)c1ccccc1NC(=O)c1cccc2c1C(=O)N(C1CCN(C(=O)OCC)CC1)C2 | . | / | . | .
Cc1cc(C(=O)COC(=O)C2=COCCO2)c(C)n1-c1ccccc1 | 91.0 | . | . | .
O=C1NC(=S)NC1=Cc1ccccc1O | . | . | . | .
C[C@H](CO)N1C[C@H](C)[C@H](CN(C)C(=O)Cc2ccccc2)OCCCC[C@H](C)Oc2ccc(NS(=O)(=O)c3ccccc3)cc2C1=O | . | . | 59.8 | .
CC(=O)Oc1ccc2c(=O)c(-c3ccccc3)coc2c1 | . | / | . | -24
CCN(CC)CCCNc1ccc(-c2nnc(-c3ccc(OCC(C)C)cc3)o2)cn1 | . | . | 61 | .
COc1ccc(NC(=O)N(C)C[C@@H]2Oc3ccc(NS(=O)(=O)c4ccc(C)cc4)cc3CC(=O)N([C@H](C)CO)C[C@@H]2C)cc1 | . | . | . | .
COCC(=O)N1C[C@H](C)[C@@H](OC)CN(C)C(=O)c2ccc(NC(=O)c3cc(C)on3)cc2OC[C@@H]1C | . | . | / | .
CCOCC(=O)Nc1c(C(=O)Nc2ccc3c(c2)OCCO3)oc2ccccc12 | . | . | . | -25.0
COc1ccc(S(=O)(=O)N(C)C[C@@H]2Oc3ccc(NS(=O)(=O)c4c(C)noc4C)cc3C(=O)N([C@@H](C)CO)C[C@H]2C)cc1 | . | 189 | . | .
O=C1NC(Cc2c[nH]c3ccccc23)C(=O)N1Cc1ccccc1 (stereo not given) | . | / | . | .
COc1cccc(C2c3c(oc4ccccc4c3=O)C(=O)N2CCCN2CCOCC2)c1OC (stereo not given) | . | 46 | . | .
COCCNC(=O)c1cc2c(-c3ccc(Cl)cc3)nn(C)c2s1 | . | / | . | -27
COC(=O)COc1ccc(-c2nccc(-c3ccc(Br)cc3)n2)cc1 | . | . | . | .
C[C@@H]1CN([C@H](C)CO)C(=O)c2cc(NS(=O)(=O)c3ccccc3)ccc2O[C@@H]1CN(C)C(=O)NC1CCCCC1 | . | 116.6 | . | .
COc1ccc(S(=O)(=O)N(C)C[C@@H]2Oc3c(NC(=O)c4ccc(-c5nccs5)cc4)cccc3C(=O)N([C@@H](C)CO)C[C@H]2C)cc1 | . | / | / | .
CCCN1C[C@H](C)[C@@H](OC)CN(C)C(=O)c2cc(NC(=O)c3cccc(OC)c3)ccc2OC[C@@H]1C | . | . | . | .
O=S(=O)(NN=Cc1ccc(O)cc1O)c1cc(Cl)c(Cl)cc1Cl | . | . | . | -15
C[C@@H]1CN([C@@H](C)CO)C(=O)Cc2cc(NS(=O)(=O)c3ccc(Cl)cc3)ccc2O[C@@H]1CN(C)C(=O)Nc1ccc2c(c1)OCO2 | . | . | . | .
O=C(CCl)Nc1ccc(S(=O)(=O)NC2=NCCCCC2)cc1 | . | . | . | .
O=C(C[C@H]1CC[C@@H](NC(=O)Cc2ccccn2)[C@@H](CO)O1)NCCCN1CCOCC1 | . | . | . | .
SMILES | LGR2 antag | E-selectin induc | EWS-Fli inh | rRNA inh HTS
CCc1ccc(C(=O)c2cc3ccc(O)cc3oc2=O)cc1 | . | . | . | .
CCOc1ccccc1NC(=O)N1CCC(NC(=O)C2CCCCC2)CC1 | . | 35 | . | .
O=C(Cc1cccc(NC(=O)C2CCCN(C(=O)CCc3ccccc3)C2)c1)Nc1cccc(C(=O)N2CCCCC2)c1 (stereo not given) | . | . | . | -18.0
Nc1ccc(S(=O)(=O)Nc2nccs2)cc1N=Nc1ccccc1[N+](=O)[O-] | . | . | . | -20
C[C@H](CO)N1C[C@H](C)[C@@H](CN(C)C(=O)Nc2ccc(F)cc2)Oc2c(NC(=O)Nc3ccccc3)cccc2C1=O | . | . | . | .
Cc1cccc(NC(=O)c2cc(C)nc3ccccc23)c1 | . | 61.0 | . | .
CCN(C(=O)c1cnc(NC(C)C)cc1C(F)(F)F)c1ccc(Cl)cc1Cl | . | . | . | -22.8
COc1cc2nc(Nc3ccc(C)c(Cl)c3)nc(N)c2cc1OC | . | . | . | .
COc1ccc(-c2cn(-c3ccc(Cl)cc3)c3[n+]2CCCCC3)cc1 | . | . | . | -35
COc1cc(/C=C/C(=O)OCC(=O)NCCCc2ccccc2)cc(OC)c1OC | . | . | . | -18
O=C1C=CC(=C(c2ccc(O)cc2)c2ccc(O)cc2)C=C1 | 58! | / | . | -50!
COc1ccc(CC(=O)Nc2ncc([N+](=O)[O-])s2)cc1OC | / | . | . | -49.5
Cc1cccc(NC(=O)c2cnc3sccn3c2=O)c1 | . | . | . | .
N#C/C(=C\c1cccc(O)c1)c1nc2ccccc2o1 | . | . | . | -18
NC(=O)c1ccc(Sc2nnc(-c3cccs3)n2CC2CCCO2)c([N+](=O)[O-])c1 (stereo not given) | . | / | 75 | .
COc1ccccc1-c1ccc2c(c1)[C@H]1[C@H](CCN1C(=O)C1CCOCC1)[C@H](CO)N2 | . | . | . | .
CC(C)NC(=O)Nc1ccc2c(c1)CC(=O)N([C@@H](C)CO)C[C@@H](C)[C@H](CN(C)Cc1ccc(C(=O)O)cc1)O2 | . | . | . | .
CCCN1C[C@@H](C)[C@@H](OC)CN(C)C(=O)c2cc(NC(=O)CC(F)(F)F)ccc2OC[C@@H]1C | . | . | . | .
Cc1cc(C(=O)COC(=O)c2ccccc2O)c(C)n1CC1CCCO1 (stereo not given) | 100 | / | 84 | .
C[C@@H]1CN([C@H](C)CO)C(=O)c2cc(-c3ccc(F)cc3)cnc2O[C@H]1CN(C)C(=O)c1ccncc1 | . | . | . | .
COc1cccc(-n2nnnc2SCC(=O)NCc2ccc3c(c2)OCO3)c1 | . | / | . | -21
CO[C@@H](CN(C)C(=O)c1cnccn1)[C@H](C)CN([C@@H](C)CO)S(=O)(=O)c1ccc(Cl)cc1 | . | . | . | .
O=C(C1CCC1)N1CC2(C1)[C@H](c1ccccc1)[C@@H](CO)N2Cc1cccnc1 | . | . | . | .
COc1ccc(NC(=O)N(C)C[C@H]2Oc3c(cccc3N(C)C)C(=O)N([C@H](C)CO)C[C@@H]2C)cc1 | . | / | . | .
CCCc1nc2ccc(NC(C)=O)cc2c(=O)n1Cc1ccc(Cl)cc1 | . | / | . | .
COc1ccc(S(=O)(=O)N[C@H]2CC[C@H](CCn3cc(C(C)C)nn3)O[C@H]2CO)cc1 | . | . | . | .
C[C@@H]1CN([C@H](C)CO)S(=O)(=O)c2ccc(-c3ccncc3)cc2O[C@H]1CN(C)C(=O)CN(C)C | . | . | . | .
C[C@H](CO)N1C[C@H](C)[C@H](CN(C)Cc2ccccc2)Oc2c(NC(=O)Nc3cccc4ccccc34)cccc2C1=O | . | . | . | .
CC(C)(C)/C(COc1ccccc1[N+](=O)[O-])=N/O | . | / | . | -17.0
